Assay results from different studies.
Each line is one published result; the experiments were not run side by side.
Target: Tyrosine-protein kinase Fgr (FGR, Homo sapiens, UniProt P09769)

CN(C)CC#Cc1ccc(OCCCc2sc(N3CCc4cccc(C(=O)Nc5nc6ccccc6s5)c4C3)nc2C(=O)O)c(F)c1  remaining binding (cell-free assay, competition with immobilised ligand; 1 µM): 100%
CNC(=O)[C@@H]1CC[C@@H](n2c(-c3ccc4cnccc4c3)nc3ccc(C(=O)NCc4cccc(C(N)=O)c4)cc32)C1  remaining binding (binding, competition with immobilised ligand; 1 µM): 100%
O=C(Nc1c[nH]nc1C(=O)NC1CCNCC1)c1cc(F)cc(F)c1  remaining binding (binding, competition with immobilised ligand; 1 µM): 100%
CCS(=O)(=O)c1cc2cc(C[C@](O)(CC(C)(C)c3ccc(F)cc3C(N)=O)C(F)(F)F)[nH]c2cn1  remaining binding (cell-free assay, competition with immobilised ligand; 1 µM): 100%
Cc1cnn2ncc(-c3ccnc(N(C)C)n3)c2c1  remaining binding (binding; 1 µM): 100%
O=C(c1ccc(Nc2ncc(Cl)c(-c3cc4ccccc4s3)n2)cc1)N1CCC(N2CCCC2)CC1  remaining binding (cell-free assay, competition with immobilised ligand; 1 µM): 92%
CN([C@@H]1CCc2c(CC(=O)O)c3ccccc3n2C1)S(=O)(=O)c1ccc(F)cc1  remaining binding (cell-free assay, competition with immobilised ligand; 1 µM): 93%
CN(C)c1ncc(F)c(-c2cnn3ncccc23)n1  remaining binding (binding; 1 µM): 88%
CNCc1ccccc1-c1csc([C@@H](C)Nc2nc(C)nc3cc(OC)c(OC)cc23)c1  remaining binding (cell-free assay, competition with immobilised ligand; 1 µM): 100%
FC(F)(F)Oc1cccc(-c2cnc3ccc(-c4ccncc4)nn23)c1  remaining binding (cell-free assay, competition with immobilised ligand; 5 µM): 69%
O=C(NCc1ncc(C(F)(F)F)cc1Cl)c1ccc2c(c1)C1(CCS(=O)(=O)CC1)[C@H](C1CC1)N2S(=O)(=O)c1ccc(F)cc1  remaining binding (cell-free assay, competition with immobilised ligand; 1 µM): 100%
O=C(c1ccc(Nc2nccc(-c3cc4ccccc4s3)n2)cc1)N1CCC(N2CCCC2)CC1  remaining binding (cell-free assay, competition with immobilised ligand; 1 µM): 93%
C[C@H]1CCN(c2nccc(-c3cnn4ncccc34)n2)C1  remaining binding (binding; 1 µM): 100%
COc1ncc2cc3ccccc3nc2c1C#N  remaining binding (cell-free assay, competition with immobilised ligand; 5 µM): 100%
CC1CCCN1c1nccc(-c2cnn3ncccc23)n1 (centres unmarked)  remaining binding (binding; 1 µM): 98%
COc1cnc(Nc2cccc(S(N)(=O)=O)c2)nc1N1CCN(c2ccccc2)CC1  remaining binding (binding, competition with immobilised ligand; 1 µM): 95%
CN(C)c1nccc(-c2cnn3ncccc23)n1  remaining binding (binding; 1 µM): 100%
O=C(NCCCN1CCOCC1)c1ccc(Nc2nccc(-c3cc4ccccc4s3)n2)cc1  remaining binding (cell-free assay, competition with immobilised ligand; 1 µM): 79%
Cc1nccc(COC(=O)N2C[C@@H]3[C@@H](CNC(=O)c4ccc5[nH]nnc5c4)[C@@H]3C2)n1  remaining binding (cell-free assay, competition with immobilised ligand; 1 µM): 100%
CN(CCCC(F)(F)F)c1nccc(-c2cnn3ncccc23)n1  remaining binding (binding; 1 µM): 85%
